Screening results (PubChem)
Most compounds without a hit are left out; they make up all but 2.3% or so of the library.
CSN deneddyl inh – inhibitors of CSN-mediated cullin deneddylation, primary screen, biochemical, fluorescence polarization, uHTS; COP9 signalosome complex subunit 5 (Homo sapiens), Q92905; Purified CSN, SCF-Nedd8-OG deneddylation; inhibition, % at 12.5 µM; actives 0.38% (n = 360,000);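 active = pattern-corrected inhibition above about 35%, with an unprinted fluorescence ratio check between 0.5 and 1.5, limit read from the data, passing the limit was not always enough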;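 note: 0% = enzyme with substrate and 100% = substrate without enzyme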
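Test system: purified human Csn5 enzyme expressed in HEK293T cells. Amount: 0.24 nM enzyme. Reagent: SCFSkp2-Nedd8OG substrate at 10 nM final. Schedule: 90 min incubation of compound, enzyme and substrate at room temperature. Detection: fluorescence polarization. Read-out: % inhibition of substrate cleavage by Csn5.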
SKN-1 block – suppressors of acrylamide-induced Pgst-4::GFP reporter in worms, primary screen, SKN-1 inhibitor project, whole organism, uHTS, GFP/RFP fluorescence ratio, strain VP596; C. elegans VP596 Pgst-4::GFP/RFP ratio, 24 h; inhibition, % at 21.8 µM; actives 0.49% (n = 360,000); AID 624304, 2012;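 active = interference check ratio from 0.5 to 1.5 plus GFP to RFP signal ratio inhibition reaching or exceeding a fixed threshold, cut at about 30% in these data, passing the limit was not always enough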
Rpn11 block – Rpn11 (PSMD14) deubiquitinase inhibitors, primary screen, biochemical, fluorescence polarization, uHTS; 26S proteasome non-ATPase regulatory subunit 14 (Homo sapiens), O00487; actives 0.59% (n = 360,000); inhibition, % at 20 µM; human 26S proteasome, Ub4-pepOG fluorescence polarization; 20S core pre-blocked with epoxomicin;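 active = inhibition at 20 µM, scaled to each plate's controls, above about 33%, limit read from the data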
Target sequence (O00487 whole entry, looked up): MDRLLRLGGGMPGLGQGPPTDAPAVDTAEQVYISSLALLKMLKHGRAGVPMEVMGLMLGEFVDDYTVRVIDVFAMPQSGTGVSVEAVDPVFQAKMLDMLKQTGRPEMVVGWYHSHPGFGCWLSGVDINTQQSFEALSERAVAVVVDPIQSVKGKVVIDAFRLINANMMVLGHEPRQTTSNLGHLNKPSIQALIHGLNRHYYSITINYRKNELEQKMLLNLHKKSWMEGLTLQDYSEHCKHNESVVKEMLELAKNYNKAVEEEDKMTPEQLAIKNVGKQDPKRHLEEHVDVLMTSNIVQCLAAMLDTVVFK
DNMT1 block – human DNMT1 methyltransferase inhibitors, primary screen, biochemical, molecular beacon, fluorescence, HinP1I cleavage, uHTS; DNA (cytosine-5)-methyltransferase 1 (Homo sapiens), P26358; inhibition (reported as % activation of signal), % at 10 µM; AID 588458, 2011; actives 0.83% (n = 360,000); in the data active = inhibition above about 50%
MT1-MMP act inh – blockers of MT1-MMP proenzyme processing, primary screen, HT1080 RFP-PRO-GFP cells, GFP/RFP fluorescence. Matrix metalloproteinase-14 (Homo sapiens), P50281. GFP/RFP ratio fluorescence, overnight; percent of plate control window, DMSO zero. GFP/RFP ratio change, % at 20 µM. actives 0.061% (n = 360,000). AID 651647, 2012;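 active = GFP/RFP ratio change of at least 30% with cell ATP level not reduced by more than half and red fluorescence within 50% of control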
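Assay system – RFP-PRO-GFP reporter HT1080 cells · Compound dosing – single dose of 20 µM compound, 1% DMSO final · Incubation – overnight compound exposure at 37 °C · Measure – GFP/RFP fluorescence ratio · Benchmarks – DMSO wells and RFP-L50D-GFP cells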
SUMO1-SIM PPI – modulators of SUMO1 protein-protein interactions, primary screen, biochemical, uHTS. AID 602429, 2012. SUMO1 binding to a labelled peptide, TR-FRET, 1 h. Small ubiquitin-related modifier 1 (Homo sapiens), P63165. actives 0.33% (n = 360,000). inhibition, % at 20 µM; in the data active = inhibition above about 37%
Target sequence (P63165 whole entry, looked up): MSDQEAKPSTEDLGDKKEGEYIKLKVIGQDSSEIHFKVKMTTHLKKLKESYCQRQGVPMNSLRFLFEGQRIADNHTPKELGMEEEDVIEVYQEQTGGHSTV
DNMT1 inh conf – DNMT1 methyltransferase inhibitor retest, confirmation, biochemical, molecular beacon, fluorescence, single concentration. shares compounds with DNMT1 block. DNMT1 molecular beacon HinP1I cleavage. inhibition, % at 10 µM. actives 8% (n = 2,300). AID 602385, 2012;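 active = average inhibition of at least 30% in the single-concentration confirmation test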
DNMT1 interf – beacon fluorescence artifact counter-screen | shares compounds with DNMT1 block | DNMT1 molecular beacon spectral interference counterscreen, fluorescence 485/520 | activation (fluorescence interference), % at 10 µM | actives 1% (n = 2,300);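 active = activation of at least 30% at 10 µM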;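 note: DNMT1 catalytic domain with a HinP1I cleavage step and a FAM/dabcyl DNA beacon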
Starred values were filed as active, the others as inactive; nt = not tested or not shown.

SMILES	CSN deneddyl inh	SKN-1 block	Rpn11 block	DNMT1 block	MT1-MMP act inh	SUMO1-SIM PPI	DNMT1 inh conf	DNMT1 interf
CC(=O)Nc1ccc(CNc2nc3cc(-c4cccc(C(F)(F)F)c4)sc3c(=O)n2C)cc1	-2	4	-6	61*	-9	-10	5	7
Cc1c(=O)n(OCc2ccccc2F)c2ccccc2[n+]1[O-]	4	11	0	84*	nt	-19	3	1
CSc1nc(SCC(=O)NC(c2ccccc2)c2ccccc2)c2c3c(sc2n1)CN(C)CC3	6	-1	17	63*	-1	-12	2	-4
O=C(O)c1cc(O)c2c(c1)C(=O)c1cc(O)cc(O)c1C2=O	46	4	-25	81*	22	20	16	-2
O=[N+]([O-])c1ccc2c([N+](=O)[O-])ccc3c2c1CC3	-3	25	-24	73*	-2	-18	25	3
NC(=S)NN=Cc1nccc2ccccc12	-2	9	6	-3	5	-25	nt	nt
Cc1cc(OCC(=O)Nc2ccc(N3CCCC3)cc2)cc(C)c1Cl	0	23	26	71*	6	11	1	-7
CCN1/C(=C2/OC(=S)N(C)C2=O)Sc2ccccc21	5	15	11	10	8	-4	nt	nt
Cc1ccc(C(=O)N/C(=C/c2ccco2)C(=O)N2CCCCC2)cc1	9	13	12	0	0	-2	nt	nt
COc1ccc(NC(=S)NCc2cccnc2)cc1OC	-3	-5	7	0	2	0	nt	nt
CCc1ccc(CN(Cc2cccnc2)C(=O)/C=C/c2ccc(OC)cc2)cc1	26	14	nt	57*	-1	-27	2	0
Cc1cc(C)cc(Nc2nc(-c3ccc(S(=O)(=O)N4CCCC4)cc3)cs2)c1	3	9	1	97*	-14	0	4	6
O=C(Nc1nnc([C@@H]2C[C@H](O)[C@@H](CO)O2)s1)Nc1ccccc1Oc1ccccc1	3	-1	-12	-2	1	3	nt	nt
Cc1cc(C(=O)N/N=C/c2cc(Br)c(Br)o2)n[nH]1	16	1	-10	64*	3	-3	-1	-1
COc1ccc(C(=O)c2ccc(OC)c(OC)c2)cc1OC	1	8	5	2	2	1	nt	nt
CC(=O)c1ccc(N=Nc2ccc(C)cc2)cc1	-9	12	-7	-3	3	-17	nt	nt
CC(C)CN1CCC1(C)C(=O)Nc1cccc(C#N)c1 (stereo not drawn)	-2	-11	8	4	1	1	nt	nt
COc1ccc(OCCNc2cc(N3CCCCC3)ccc2[N+](=O)[O-])cc1	8	17	5	-4	4	-10	nt	nt
Cc1cc2nc(-c3nnnn3-c3c(C)cccc3C)c(=O)[nH]c2cc1C	-4	-1	nt	nt	3	0	nt	nt
C=CCn1c(SCC(=O)NC2CCCC2)nc2ccccc21	10	31	5	70*	-2	3	3	3
Cc1cc(O)c(-c2cc(C(=O)Nc3cccnc3)[nH]n2)cc1C	3	-2	2	-3	4	2	nt	nt
CCCCn1c(N)c(N(CC(C)C)C(=O)c2cc(-c3ccco3)nc3ccccc23)c(=O)[nH]c1=O	17	12	-12	21	1	4	nt	nt
Cc1ccc(S(=O)(=O)N2[C@H](CC(=O)c3cccs3)OC[C@@H]2C(C)C)cc1	-1	7	nt	nt	-2	-6	nt	nt
CCCCc1cc(=O)oc2cc(C)c(CN3CCCC3)c(O)c12	33	-4	37	96*	-12	27	3	7
O=C(COC(=O)c1ccc(Br)o1)NCc1ccco1	14	-3	-13	58*	-6	4	2	2
SMILES	CSN deneddyl inh	SKN-1 block	Rpn11 block	DNMT1 block	MT1-MMP act inh	SUMO1-SIM PPI	DNMT1 inh conf	DNMT1 interf
O=C1NC(=Nc2ccc(Cl)cc2)/C(=C/c2ccco2)S1	15	18	10	77*	-26	10	11	2
Cc1cccc(NC(=S)N(CCCN2CCOCC2)C(C)c2cc3ccccc3o2)c1C (stereo not drawn)	0	5	-3	54*	5	2	1	-1
O=C(Nc1ccc(-c2nc3ncccc3o2)cc1)c1ccc([N+](=O)[O-])o1	-6	-4	-4	50*	4	-17	-2	-1
COCCn1c(C)cc(C(=O)COC(=O)c2cc3c(s2)CCC3)c1C	15	-12	-32	105*	1	6	5	4
COc1ccc(C(O)c2nc(-c3cc(F)cc(Cl)c3)cs2)cc1 (stereo not drawn)	-3	7	-2	-6	-3	2	nt	nt
COc1ccc(-c2csc(N)n2)cc1	-6	-7	-1	-1	5	-1	nt	nt
CC1C=CC(C)C(C(=O)O)C1C(=O)O (stereo not drawn)	13	-19	-4	61*	1	9	0	1
COc1ccccc1Nc1nc(-c2sc(NC(=O)c3ccco3)nc2C)cs1	14	21	14	-28	-2	-1	nt	nt
COc1ccc(-c2nsc3c(N4CCN(C(=O)c5ccco5)CC4)ncnc23)cc1	1	15	6	-6	5	-20	nt	nt
